# Published values collected from several papers.
# Lines come from different studies, so protocols differ.
# Observed: cell growth or viability
Compound,cell line,assay,setting,quantity,value
COc1cc(NC(=O)c2cnn(-c3ccc([N+](=O)[O-])cc3)c2C(F)(F)F)cc(OC)c1,LX-2,MTS,"50 µM, 72 h",inhibition,14.1%
COc1ccc(NC(=O)Nc2ccc(-c3cn(Cc4ccc(C)cc4)nn3)cc2)cc1,Huh-7,CCK-8,"50 µM, 72 h",viability,64.7%
O=c1[nH]cc(F)c(=O)[nH]1,LX-2,MTS,"50 µM, 72 h",inhibition,81.4%
O=C(Nc1cccc(-c2cn(Cc3ccc(Br)cc3)nn2)c1)Nc1ccccc1Br,Huh-7,CCK-8,"50 µM, 48 h",viability,61.2%
O=[N+]([O-])c1cc(I)c(O)c(C=NNc2ccc(Br)cc2)c1,HEK-293T,MTT,24 h,IC50,11.4 µM
CC(C)C[C@H](NC(=O)[C@H](Cc1ccccc1)NC(=O)c1cnccn1)B(O)O,HepG2,ATP luminescence,48 h,EC50,7 pM
O=C(Nc1ccc(Cl)cc1)Nc1ccc(-c2cn(Cc3ccc(Br)cc3)nn2)cc1,Huh-7,CCK-8,"50 µM, 72 h",viability,65%
COc1ccc(NC(=O)Nc2cccc(-c3cn(Cc4ccccc4C)nn3)c2)cc1,Huh-7,CCK-8,"50 µM, 72 h",viability,10.5%
O=C(Nc1ccc(-c2cn(Cc3ccc(Br)cc3)nn2)cc1)Nc1ccccc1Br,Huh-7,CCK-8,"50 µM, 48 h",viability,70.8%
COc1ccc(NC(=O)NCc2cn(Cc3ccccc3C)nn2)cc1,Huh-7,CCK-8,"50 µM, 72 h",viability,86.8%
O=C(Nc1ccc(Cl)cc1)Nc1ccc(-c2cn(Cc3cccc(Cl)c3)nn2)cc1,Huh-7,CCK-8,"50 µM, 72 h",viability,70.4%
Cc1nc(Nc2ncc(C(=O)Nc3c(C)cccc3Cl)s2)cc(N2CC[C@H](O)C2)n1,Ramos,ATP luminescence,"10 µM, 72 h",inhibition,15%
